The text below walks through data of BindingDB's records for doi:10.1021/acs.jnatprod.6b00141 (University of Eastern Piedmont, 2016).

The target of experiment [1] is Transcription factor p65 (Human, UniProt Q04206). Nature of the experiment: Inhibition of NFkappaB p65 activation (unknown origin) expressed in human HeLa cells assessed as inhibition of TNFalpha-induced NFkappaB p65 nuclear accumulation pretreated with cells followed by TNFalpha addition by DAPI staining based microscopic analysis.
In experiment [2] the target is Signal transducer and activator of transcription 3 (Homo sapiens, UniProt P40763). Nature of the experiment: Inhibition of IFNgamma-induced STAT3 activation in human HeLa cells expressing STAT3 (unknown origin) preincubated for 15 mins followed by IFN-gamma addition measured after 6 hrs by luciferase reporter gene assay. Put shortly:
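HeLa-STAT3-Luc reporter cells in DMEM with 10% heat-inactivated FBS. Compounds added 15 min before IFNγ (20 IU). Stimulated 6 h. Cells washed in PBS and lysed 15 min at room temperature in Tris-phosphate pH 7.8 lysis buffer. Luciferase read in centrifuged lysate supernatant. IC50 calculated.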

The structures appear in SMILES notation.

Sequence of Signal transducer and activator of transcription 3 (P40763 whole entry): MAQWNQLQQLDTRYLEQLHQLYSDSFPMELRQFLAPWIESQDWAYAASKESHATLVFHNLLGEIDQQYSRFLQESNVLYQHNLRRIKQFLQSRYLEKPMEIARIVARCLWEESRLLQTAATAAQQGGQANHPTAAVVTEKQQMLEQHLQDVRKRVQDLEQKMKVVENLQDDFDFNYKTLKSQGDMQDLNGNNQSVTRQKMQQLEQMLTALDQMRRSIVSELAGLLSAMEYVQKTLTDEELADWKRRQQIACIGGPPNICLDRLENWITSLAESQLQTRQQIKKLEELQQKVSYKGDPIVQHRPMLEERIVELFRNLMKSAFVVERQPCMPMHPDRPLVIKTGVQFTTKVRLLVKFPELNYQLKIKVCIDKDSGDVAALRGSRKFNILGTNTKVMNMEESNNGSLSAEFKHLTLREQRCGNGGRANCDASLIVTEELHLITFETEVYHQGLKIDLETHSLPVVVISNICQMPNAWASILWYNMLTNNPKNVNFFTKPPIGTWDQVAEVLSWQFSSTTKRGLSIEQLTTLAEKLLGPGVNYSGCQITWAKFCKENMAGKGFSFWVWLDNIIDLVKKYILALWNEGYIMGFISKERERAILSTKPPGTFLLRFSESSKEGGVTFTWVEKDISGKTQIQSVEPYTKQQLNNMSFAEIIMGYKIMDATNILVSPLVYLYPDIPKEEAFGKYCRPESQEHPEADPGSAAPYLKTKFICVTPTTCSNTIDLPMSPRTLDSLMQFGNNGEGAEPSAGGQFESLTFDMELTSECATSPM
Sequence of Transcription factor p65 (Q04206 whole entry): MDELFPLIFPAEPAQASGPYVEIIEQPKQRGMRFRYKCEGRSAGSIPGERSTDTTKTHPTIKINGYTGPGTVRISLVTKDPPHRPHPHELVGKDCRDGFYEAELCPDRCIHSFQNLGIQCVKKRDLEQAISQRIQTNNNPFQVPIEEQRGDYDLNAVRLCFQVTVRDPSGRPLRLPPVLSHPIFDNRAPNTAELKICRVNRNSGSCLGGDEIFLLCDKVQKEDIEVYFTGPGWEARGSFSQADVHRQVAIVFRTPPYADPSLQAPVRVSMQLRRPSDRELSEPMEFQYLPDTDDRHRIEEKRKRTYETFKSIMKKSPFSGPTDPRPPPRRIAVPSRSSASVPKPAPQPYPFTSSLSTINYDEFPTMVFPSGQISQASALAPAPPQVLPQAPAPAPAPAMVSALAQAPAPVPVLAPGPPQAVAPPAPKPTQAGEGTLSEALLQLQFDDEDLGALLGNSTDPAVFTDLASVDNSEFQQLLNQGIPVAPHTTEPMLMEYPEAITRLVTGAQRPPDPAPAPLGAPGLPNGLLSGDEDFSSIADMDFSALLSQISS

A word on the IC50: it is the concentration needed to halve the response being measured. With `CC(=O)O[C@H]1CC/C(C)=C/CC/C(C)=C/C[C@]2(C(C)C)CC[C@@]1(C)O2`, the figures for the IC50 in experiment [1] and in experiment [2] were more than 100 µM and more than 50 µM, respectively.
In experiment [2], `C/C1=C\CC/C(C)=C/C[C@](O)(C(C)C)CC/C(C)=C/CC1` had a concentration for half-maximal inhibition (IC50) of more than 50 µM.
On the same count and under the same terms, the value for `CC1=C2CC/C(C)=C/CC[C@]3(C)O[C@@H]3CC/C(C)=C/[C@@H]2OC1=O` was more than 50 µM; that for `C/C1=C\C[C@]2(C(C)C)CC[C@@](C)(O2)[C@H](O)CC/C(C)=C/CC1` was more than 50 µM; that for `C/C1=C\CC[C@]2(C)O[C@@H]2C[C@]2(C(C)C)CC[C@@](C)(O2)[C@@H](O)CC1` was more than 50 µM.
Regarding `CC(=O)O[C@H]1CC/C(C)=C/CC[C@]2(C)O[C@@H]2C[C@]2(C(C)C)CC[C@@]1(C)O2`, the 50% inhibitory concentration (IC50) in experiment [2] is more than 50 µM.
Same read-out and setting: the value for `CC(=O)O[C@H]1CC[C@@]2(C)O[C@H]2CC/C(C)=C/C[C@]2(C(C)C)CC[C@@]1(C)O2` was more than 50 µM.
The same measure, in the same setting: the value for `C/C1=C\C[C@]2(C(C)C)CC[C@@](C)(O2)[C@@H](OC(=O)Cc2ccccc2)CC/C(C)=C/CC1` was more than 50 µM; that for `C/C1=C\C[C@]2(C(C)C)CC[C@@](C)(O2)[C@@H](O)CC/C(C)=C/CC1` [Incensole] was 15.8 µM.
